In experiment [1] the test system is S. aureus ATCC 13709 (Smith). In words: Mouse abscess infection model. The class given is in vivo. As to conditions: after 26 h; orally at 20 mg/kg. In short, it runs like this:
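Female CD-1 mice were infected s.c. in the right flank under anaesthesia with 0.25 mL inoculum (OD625 0.1 saline suspension from plate culture; target 1.0×10^6, actual 1.4×10^6 CFU/mouse) mixed with […] beads. From 2 h post-infection, test compounds were injected into the abscess (100 uL), repeated 12 h later; positive control was oral. Five per group; T=0 group sampled. Abscess CFU at 26 h; mean and SD.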

Another experiment deals with S. aureus Smith. In words: Mouse septicemia model. The class given is in vivo. As to conditions: 10 mg/kg i.v., five mice. In outline: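 CD-1 female mice (18–20 g), acclimated 5 days, were infected i.p. with 0.5 ml of S. aureus (overnight liquid culture diluted 1:10, grown 5 h shaking) diluted in 5% hog gastric mucin, pH 7.4, to give ≥90% mortality within 48 h (1.6 × 10^6 CFU). Single slow i.v. bolus at 10 mL/kg 1 h post-infection. Five mice per treatment group; ten vehicle-dosed infection controls. Read-out: survival.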

Structures are written as SMILES.

Data on 2 compounds can be found in paper PMC9575405 (ACS infectious diseases, 2021).

As for `CC(=O)NC[C@H]1CN(c2ccc(N3CCOCC3)c(F)c2)C(=O)O1` [linezolid], the “increase in CFUs” value in experiment [1] worked out at 1 log10.
As to `CN[C@H](CC(C)C)C(=O)N[C@H]1C(=O)N[C@@H](CC(N)=O)C(=O)N[C@H]2C(=O)N[C@H]3C(=O)N[C@H](C(=O)N[C@H](C(=O)O)c4cc(O)cc(O)c4-c4cc3ccc4O)[C@H](O)c3ccc(c(Cl)c3)Oc3cc2cc(c3O[C@@H]2O[C@H](CO)[C@@H](O)[C@H](O)[C@H]2O[C@H]2C[C@](C)(N)[C@H](O)[C@H](C)O2)Oc2ccc(cc2Cl)[C@H]1O` [vancomycin], in the experiment with S. aureus Smith, the survival result is “all five mice”.
